Values after ≈ are worked out from the molar mass of the structure shown.

The first assay has as its system Clostridium perfringens. Description: Antibacterial activity was determined against Clostridium perfringens 10A002. The class given is functional.
Settings: not given
An outline of the steps:
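Agar dilution MIC on BHI agar, twelve 2-fold dilutions of drug starting at 200 μg/mL. Overnight BHI broth cultures (37 °C) diluted 100-fold; about 10000–20000 cells spotted per point by multiple inoculator. Plates read after 18 h at 37 °C, single colonies disregarded. Incubated anaerobically under 80% N₂, 10% CO₂, 10% H₂ in an anaerobic chamber.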
In general, MIC refers to the smallest concentration in the dilution series that meets the test's criterion for growth inhibition. High values mean a need for much substance, low ones inhibition by little substance. `CC(C)c1cc(C(C)(C)CC(C)(C)C)cc2c1OCCOCCOCc1cc(C(C)(C)C)cc(c1C(=O)O)COCCOCCO2`: the MIC is < 0.39 mg/L.
With `CC(C)(C)CC(C)(C)c1ccc2c(c1)OCCOCCOCc1cccc(c1C(=O)O)COCCOCCO2`, 25 mg/L (≈ 45.9 µM) was the least that counted as inhibitory (MIC).
`CCCCCCCCCCCc1ccc2c(c1)OCCOCCOCc1cccc(c1C(=O)O)COCCOCCO2` registered an MIC of 3.12 mg/L (≈ 5.32 µM).
Still for that read-out and setting: the value for `O=C(O)c1c2cccc1COCCOCCOc1ccccc1OCCOCCOC2` was > 200 mg/L.
On to `CC(C)(C)c1cc2c(C(=O)O)c(c1)COC(COc1ccccc1)COc1ccccc1OCCOCCOCCOC2` (stereo unspecified), for which the MIC was found to be 25 mg/L (≈ 42 µM).
Still for that read-out and setting: with `Cc1cc(C(C)(C)CC(C)(C)C)cc2c1OCCOCCOCc1cc(C(C)(C)C)cc(c1C(=O)O)COCCOCCO2` the figure was 3.12 mg/L (≈ 5.07 µM).
Regarding `O=C(O)c1c2cccc1COCCOCCOCCOCCOCCOC2`, the MIC is > 200 mg/L.
On to `CC(C)(C)CC(C)(C)c1ccc2c(c1)OCCOCCOCCOCc1cc(C(C)(C)C)cc(c1C(=O)O)COCCOCCOCCO2`, for which the MIC amounted to 25 mg/L (≈ 36.3 µM).

The species named for a further assay is Bos taurus. Description: In vitro rumen propionic acid test procedure, 50 ug/mL. It counts as functional.
Settings: not given
An outline of the steps:
(§1)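 Filtered rumen fluid (10 mL) with 400 mg substrate (68% corn starch, 17% cellulose, 15% extracted soybean meal) and pH 6.8 buffer, compound at 50 or 20 μg/mL; N2-gassed, shaken at 39 °C ~6 h, triplicate. Stopped with metaphosphoric acid, then GLC peak heights of acetic/propionic/butyric acids; response expressed relative to monensin at 10 μg/mL versus untreated controls.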
For the compound `CC(C)c1cc(C(C)(C)CC(C)(C)C)cc2c1OCCOCCOCc1cc(C(C)(C)C)cc(c1C(=O)O)COCCOCCO2`, the Stimulation is reported as 0.7%.
In the case of `CC(C)(C)CC(C)(C)c1ccc2c(c1)OCCOCCOCc1cccc(c1C(=O)O)COCCOCCO2`, the Stimulation stood at 1.02%.
On the same count and under the same terms, with `CCCCCCCCCCCc1ccc2c(c1)OCCOCCOCc1cccc(c1C(=O)O)COCCOCCO2` the figure was 0.82%; with `O=C(O)c1c2cccc1COCCOCCOc1ccccc1OCCOCCOC2`, 0.2%.
On the same count and under the same terms, with `Cc1cc(C(C)(C)CC(C)(C)C)cc2c1OCCOCCOCc1cc(C(C)(C)C)cc(c1C(=O)O)COCCOCCO2` the figure was 1.02%; with `O=C(O)c1c2cccc1COCCOCCOCCOCCOCCOC2`, 0%.
Still for that read-out and setting: the value for `CC(C)(C)CC(C)(C)c1ccc2c(c1)OCCOCCOCCOCc1cc(C(C)(C)C)cc(c1C(=O)O)COCCOCCOCCO2` was 0.52%.

Tested on in a further assay: not listed separately
Description: Antibacterial activity Streptococcus zooepidemicus 02H001. Conditions: Streptococcus equi. The class given is functional, Streptococcus equi subsp. zooepidemicus. The essentials:
(§2)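 Agar dilution MIC on BHI agar: overnight BHI broth cultures (37 °C) diluted 100-fold, ~10000–20000 cells spotted by multiple inoculator; twelve 2-fold dilutions starting at 200 μg/mL; plates read after 18 h at 37 °C, single colonies disregarded. Compounds tested as macrocyclic carboxylate salts.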
`CC(C)c1cc(C(C)(C)CC(C)(C)C)cc2c1OCCOCCOCc1cc(C(C)(C)C)cc(c1C(=O)O)COCCOCCO2` registered a minimal inhibitory concentration (MIC) of 0.78 mg/L (≈ 1.21 µM).
`CC(C)(C)CC(C)(C)c1ccc2c(c1)OCCOCCOCc1cccc(c1C(=O)O)COCCOCCO2` registered a minimum inhibitory concentration (MIC) of 25 mg/L (≈ 45.9 µM).
The compound `CCCCCCCCCCCc1ccc2c(c1)OCCOCCOCc1cccc(c1C(=O)O)COCCOCCO2` had an MIC of 1.56 mg/L (≈ 2.66 µM).
Still for that read-out and setting: the value for `O=C(O)c1c2cccc1COCCOCCOc1ccccc1OCCOCCOC2` was > 200 mg/L.
As to `CC(C)(C)c1cc2c(C(=O)O)c(c1)COC(COc1ccccc1)COc1ccccc1OCCOCCOCCOC2` (stereo unspecified), the lowest concentration to inhibit growth (MIC) was 50 mg/L (≈ 84.1 µM).
In the case of `Cc1cc(C(C)(C)CC(C)(C)C)cc2c1OCCOCCOCc1cc(C(C)(C)C)cc(c1C(=O)O)COCCOCCO2`, the minimum inhibitory concentration (MIC) was 6.25 mg/L (≈ 10.2 µM).
Same read-out and setting: with `O=C(O)c1c2cccc1COCCOCCOCCOCCOCCOC2` the figure was > 200 mg/L.
Still for that read-out and setting: the value for `CC(C)(C)CC(C)(C)c1ccc2c(c1)OCCOCCOCCOCc1cc(C(C)(C)C)cc(c1C(=O)O)COCCOCCOCCO2` was 25 mg/L (≈ 36.3 µM).

Another assay is filed under the species Bos taurus. Put plainly: In vitro rumen propionic acid test procedure, 20 ug/mL.
Settings: not given
The class given is functional. An outline of the steps:
as §1
As to `CC(C)c1cc(C(C)(C)CC(C)(C)C)cc2c1OCCOCCOCc1cc(C(C)(C)C)cc(c1C(=O)O)COCCOCCO2`, the Stimulation is 0.43%.
`CC(C)(C)CC(C)(C)c1ccc2c(c1)OCCOCCOCc1cccc(c1C(=O)O)COCCOCCO2` displayed a Stimulation of 0.4%.
In the case of `CCCCCCCCCCCc1ccc2c(c1)OCCOCCOCc1cccc(c1C(=O)O)COCCOCCO2`, the Stimulation is 0.46%.
`CC(C)(C)c1cc2c(C(=O)O)c(c1)COC(COc1ccccc1)COc1ccccc1OCCOCCOCCOC2` (stereo unspecified) gave a Stimulation of 0%.
As to `Cc1cc(C(C)(C)CC(C)(C)C)cc2c1OCCOCCOCc1cc(C(C)(C)C)cc(c1C(=O)O)COCCOCCO2`, the Stimulation turned out to be 0.5%.
Take `O=C(O)c1c2cccc1COCCOCCOCCOCCOCCOC2`: the Stimulation was determined as 0%.
As to `CC(C)(C)CC(C)(C)c1ccc2c(c1)OCCOCCOCCOCc1cc(C(C)(C)C)cc(c1C(=O)O)COCCOCCOCCO2`, the Stimulation amounted to 0.4%.

A further assay deals with Staphylococcus aureus. Put plainly: Antibacterial activity against Staphylococcus aureus 01A005. The class given is functional.
Settings: not given
An outline of the steps: as §2
As for `CC(C)c1cc(C(C)(C)CC(C)(C)C)cc2c1OCCOCCOCc1cc(C(C)(C)C)cc(c1C(=O)O)COCCOCCO2`, the MIC was found to be 0.78 mg/L (≈ 1.21 µM).
On the same count and under the same terms, with `CC(C)(C)CC(C)(C)c1ccc2c(c1)OCCOCCOCc1cccc(c1C(=O)O)COCCOCCO2` the figure was 25 mg/L (≈ 45.9 µM); with `CCCCCCCCCCCc1ccc2c(c1)OCCOCCOCc1cccc(c1C(=O)O)COCCOCCO2`, 1.56 mg/L (≈ 2.66 µM); with `O=C(O)c1c2cccc1COCCOCCOc1ccccc1OCCOCCOC2`, > 200 mg/L.
In turn, `CC(C)(C)c1cc2c(C(=O)O)c(c1)COC(COc1ccccc1)COc1ccccc1OCCOCCOCCOC2` (stereo unspecified) registered an MIC of 25 mg/L (≈ 42 µM).
Regarding `Cc1cc(C(C)(C)CC(C)(C)C)cc2c1OCCOCCOCc1cc(C(C)(C)C)cc(c1C(=O)O)COCCOCCO2`, the minimum inhibitory concentration (MIC) was 6.25 mg/L (≈ 10.2 µM). Against the preceding compound, the MIC is about 4-fold lower.
Still for that read-out and setting: the value for `O=C(O)c1c2cccc1COCCOCCOCCOCCOCCOC2` was > 200 mg/L; that for `CC(C)(C)CC(C)(C)c1ccc2c(c1)OCCOCCOCCOCc1cc(C(C)(C)C)cc(c1C(=O)O)COCCOCCOCCO2` was 50 mg/L (≈ 72.6 µM).

Tested on in a further assay: not listed separately
Put plainly: Antibacterial activity against Streptococcus equi 02I001.
Settings: not given
It counts as functional. An outline of the steps: as §2
`CC(C)c1cc(C(C)(C)CC(C)(C)C)cc2c1OCCOCCOCc1cc(C(C)(C)C)cc(c1C(=O)O)COCCOCCO2`: the MIC is 0.78 mg/L (≈ 1.21 µM).
`CC(C)(C)CC(C)(C)c1ccc2c(c1)OCCOCCOCc1cccc(c1C(=O)O)COCCOCCO2` registered an MIC of 25 mg/L (≈ 45.9 µM).
As to `CCCCCCCCCCCc1ccc2c(c1)OCCOCCOCc1cccc(c1C(=O)O)COCCOCCO2`, 1.56 mg/L (≈ 2.66 µM) was the least that counted as inhibitory (MIC).
Regarding `O=C(O)c1c2cccc1COCCOCCOc1ccccc1OCCOCCOC2`, the MIC is > 200 mg/L.
As to `CC(C)(C)c1cc2c(C(=O)O)c(c1)COC(COc1ccccc1)COc1ccccc1OCCOCCOCCOC2` (stereo unspecified), the lowest concentration to inhibit growth (MIC) was 25 mg/L (≈ 42 µM).
As to `Cc1cc(C(C)(C)CC(C)(C)C)cc2c1OCCOCCOCc1cc(C(C)(C)C)cc(c1C(=O)O)COCCOCCO2`, the minimal inhibitory concentration (MIC) amounted to 3.12 mg/L (≈ 5.07 µM).
For `O=C(O)c1c2cccc1COCCOCCOCCOCCOCCOC2`, the minimal inhibitory concentration (MIC) was > 200 mg/L.
`CC(C)(C)CC(C)(C)c1ccc2c(c1)OCCOCCOCCOCc1cc(C(C)(C)C)cc(c1C(=O)O)COCCOCCOCCO2` gave an MIC of 12.5 mg/L (≈ 18.1 µM).

Values taken from ChEMBL document CHEMBL1125098, “Lipophilic 1,3-xylyl-21-crown-6 macrocyclic polyether 2-carboxylic acids as biological mimics of the ionophore antibiotics” (1990).
